# In ChEMBL document CHEMBL3272325, “Structure-activity relationships of dimeric Catharanthus alkaloids. 1. Deacetylvinblastine amide (vindesine) sulfate” (J Med Chem, 1978):
# Activity calls are given as the source filed them. The rule behind the calls is not given here.
# Columns and labels:
# P388 [1] = assay: Antitumor activity against mouse P388 cells allografted in mouse assessed as survival at 4 mg/kg/day after 1 day; type: functional, organism-based
# Outline: (§1)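 P388 ascites implanted ip in mice; sulfate salts dosed either daily or as a single dose on day 1, 10 animals per group. Survivors per total were recorded, median life span was calculated using all deaths and survivors, and percent increase of life span was reported.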
# B16 [2] = assay: Antitumor activity against mouse B16 cells allografted in B6D2F1 mouse assessed as mean survival time at 0.389 mg/kg/day, ip administered on day 1, 5 and 9 (reference value: 20.0 days); type: functional; conditions: route intraperitoneal
# Outline: (§2)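 Male B6D2F1 mice implanted ip on day 0 with 0.25 mL of a 20% (w/v) B16 melanoma brei. Alkaloid sulfate salts given ip on days 1, 5, 9 or on days 5, 9, 13, groups of 10, against 30 untreated controls. Read-outs: median survival time with range of individual deaths, and percent increase in life span, with survivors counted on day 56.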
# B16 [3] = assay: Antitumor activity against mouse B16 cells allografted in B6D2F1 mouse assessed as increase in life span at 1.8 mg/kg/day, ip administered on day 1, 5 and 9 measured for 56 days relative to untreated control; type: functional; conditions: route intraperitoneal; outline: as §2
# B16 [4] = assay: Antitumor activity against mouse B16 cells allografted in B6D2F1 mouse assessed as mean survival time at 3 mg/kg/day, ip administered on day 5, 9 and 13 (reference value: 20.0 days); type: functional; conditions: route intraperitoneal; outline: as §2
# B16 [5] = assay: Antitumor activity against mouse B16 cells allografted in B6D2F1 mouse assessed as mean survival time at 0.389 mg/kg/day, ip administered on day 5, 9 and 13 (reference value: 20.0 days); type: functional; conditions: route intraperitoneal; outline: as §2
# P388 [6] = assay: Antitumor activity against mouse P388 cells allografted in mouse assessed as increase in life span at 2.7 mg/kg/day, ip after 1 day; type: functional; conditions: 24 h, route intraperitoneal
# Outline: (§3)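 P388 ascites implanted ip in mice, 10 animals per group. Sulfate salts given ip either daily on days 1-9 or as a single dose on day 1. Median life span was calculated using all deaths and survivors. Percent increase in life span was taken over untreated controls. The highest nontoxic dose was noted.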
# B16 [7] = assay: Antitumor activity against mouse B16 cells allografted in B6D2F1 mouse assessed as increase in life span at 3 mg/kg/day, ip administered on day 1, 5 and 9 measured for 56 days relative to untreated control; type: functional; conditions: route intraperitoneal; outline: as §2
# P388 [8] = assay: Antitumor activity against mouse P388 cells allografted in mouse assessed as survival at 2.7 mg/kg/day after 1 day; type: functional, organism-based; outline: as §1
# P388 [9] = assay: Antitumor activity against mouse P388 cells allografted in mouse assessed as survival at 0.4 mg/kg/day administered from day 1 to day 9; type: functional, organism-based; outline: as §1
# [10] = Acute toxicity in rat; type: organism-based; conditions: in vivo
# P388 [11] = assay: Antitumor activity against mouse P388 cells allografted in mouse assessed as increase in life span at 0.6 mg/kg/day, ip administered from day 1 to day 9 relative to untreated control; type: functional; conditions: route intraperitoneal; outline: as §3
# [12] = Antitumor activity against mouse Ridgeway osteogenic sarcoma cells allografted in mouse at 0.1 to 0.35 mg/kg/day, ip; type: functional; conditions: route intraperitoneal
# Outline: (§4)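 Sulfate salts given ip on days 1-9 against ROS and GLS in mice; tumor growth scored as percent inhibition versus controls (+++ = 75-100%, ++ = 50-75%, ± = under 25%).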
# B16 [13] = assay: Antitumor activity against mouse B16 cells allografted in B6D2F1 mouse assessed as increase in life span at 1.08 mg/kg/day, ip administered on day 5, 9 and 13 measured for 56 days relative to untreated control; type: functional; conditions: route intraperitoneal; outline: as §2
# B16 [14] = assay: Antitumor activity against mouse B16 cells allografted in B6D2F1 mouse assessed as increase in life span at 0.648 mg/kg/day, ip administered on day 5, 9 and 13 measured for 56 days relative to untreated control; type: functional; conditions: route intraperitoneal; outline: as §2
# B16 [15] = assay: Antitumor activity against mouse B16 cells allografted in B6D2F1 mouse assessed as mean survival time at 1.08 mg/kg/day, ip administered on day 5, 9 and 13 (reference value: 20.0 days); type: functional; conditions: route intraperitoneal; outline: as §2
# [16] = Antitumor activity against mouse Gardner lymphosarcoma cell allografted in mouse at 0.1 to 0.35 mg/kg/day, ip; type: functional; conditions: route intraperitoneal; outline: as §4
# [17] = Toxicity in ip dosed mouse allografted with mouse P1534(J) cells administered from day 1 to day 9; type: organism-based; conditions: in vivo, read-out: MNTD
# Outline: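 P1534(J) leukemia implanted subcutaneously in mice. Sulfate salts given ip daily on days 1-9. Read-out was percent inhibition of tumor growth relative to untreated controls. The highest nontoxic dose was recorded.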
# [18] = Antitumor activity against mouse P1534(J) cells allografted in mouse assessed as tumor growth inhibition at 0.35 mg/kg/day, ip administered from day 1 to day 9 relative to unreated control; type: functional; conditions: P1534J, route intraperitoneal, read-out: TGI
# Outline: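 P1534(J) leukemia implanted subcutaneously in mice; sulfate salts given ip on days 1-9. Read-out is percent inhibition of tumor growth versus untreated controls.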
# P388 [19] = assay: Antitumor activity against mouse P388 cells allografted in mouse assessed as increase in life span at 0.9 mg/kg/day, ip administered from day 1 to day 9 relative to untreated control; type: functional; conditions: route intraperitoneal; outline: as §3
# B16 [20] = assay: Antitumor activity against mouse B16 cells allografted in B6D2F1 mouse assessed as mean survival time at 0.648 mg/kg/day, ip administered on day 5, 9 and 13 (reference value: 20.0 days); type: functional; conditions: route intraperitoneal; outline: as §2
# [21] = Toxicity in ip dosed mouse allografted with mouse p388 cells after 1 day; type: organism-based; conditions: in vivo, read-out: MNTD; outline: as §3
# B16 [22] = assay: Antitumor activity against mouse B16 cells allografted in B6D2F1 mouse assessed as increase in life span at 3 mg/kg/day, ip administered on day 5, 9 and 13 measured for 56 days relative to untreated control; type: functional; conditions: route intraperitoneal; outline: as §2
# B16 [23] = assay: Antitumor activity against mouse B16 cells allografted in B6D2F1 mouse assessed as mean survival time at 3 mg/kg/day, ip administered on day 1, 5 and 9 (reference value: 20.0 days); type: functional; conditions: route intraperitoneal; outline: as §2
# B16 [24] = assay: Antitumor activity against mouse B16 cells allografted in B6D2F1 mouse assessed as increase in life span at 0.389 mg/kg/day, ip administered on day 5, 9 and 13 measured for 56 days relative to untreated control; type: functional; conditions: route intraperitoneal; outline: as §2
# B16 [25] = assay: Antitumor activity against mouse B16 cells allografted in B6D2F1 mouse assessed as mean survival time at 1.8 mg/kg/day, ip administered on day 5, 9 and 13 (reference value: 20.0 days); type: functional; conditions: route intraperitoneal; outline: as §2
# B16 [26] = assay: Antitumor activity against mouse B16 cells allografted in B6D2F1 mouse assessed as increase in life span at 1.08 mg/kg/day, ip administered on day 1, 5 and 9 measured for 56 days relative to untreated control; type: functional; conditions: route intraperitoneal; outline: as §2
# B16 [27] = assay: Antitumor activity against mouse B16 cells allografted in B6D2F1 mouse assessed as increase in life span at 0.648 mg/kg/day, ip administered on day 1, 5 and 9 measured for 56 days relative to untreated control; type: functional; conditions: route intraperitoneal; outline: as §2
# B16 [28] = assay: Antitumor activity against mouse B16 cells allografted in B6D2F1 mouse assessed as mean survival time at 1.8 mg/kg/day, ip administered on day 1, 5 and 9 (reference value: 20.0 days); type: functional; conditions: route intraperitoneal; outline: as §2
# B16 [29] = assay: Antitumor activity against mouse B16 cells allografted in B6D2F1 mouse assessed as mean survival time at 0.648 mg/kg/day, ip administered on day 1, 5 and 9 (reference value: 20.0 days); type: functional; conditions: route intraperitoneal; outline: as §2
# P388 [30] = assay: Antitumor activity against mouse P388 cells allografted in mouse assessed as increase in life span at 0.4 mg/kg/day, ip administered from day 1 to day 9 relative to untreated control; type: functional; conditions: route intraperitoneal; outline: as §3
# B16 [31] = assay: Antitumor activity against mouse B16 cells allografted in B6D2F1 mouse assessed as increase in life span at 1.8 mg/kg/day, ip administered on day 5, 9 and 13 measured for 56 days relative to untreated control; type: functional; conditions: route intraperitoneal; outline: as §2
# [32] = Toxicity in ip dosed mouse allografted with mouse p388 cells administered from day 1 to day 9; type: organism-based; conditions: in vivo, read-out: MNTD; outline: as §3
# P388 [33] = assay: Antitumor activity against mouse P388 cells allografted in mouse assessed as increase in life span at 9 mg/kg/day, ip after 1 day; type: functional; conditions: 24 h, route intraperitoneal; outline: as §3
# P388 [34] = assay: Antitumor activity against mouse P388 cells allografted in mouse assessed as increase in life span at 4 mg/kg/day, ip after 1 day; type: functional; conditions: 24 h, route intraperitoneal; outline: as §3
# P388 [35] = assay: Antitumor activity against mouse P388 cells allografted in mouse assessed as increase in life span at 6 mg/kg/day, ip after 1 day; type: functional; conditions: 24 h, route intraperitoneal; outline: as §3
# [36] = Acute toxicity in ip dosed mouse; type: organism-based; conditions: in vivo
# P388 [37] = assay: Antitumor activity against mouse P388 cells allografted in mouse assessed as increase in life span at 0.27 mg/kg/day, ip administered from day 1 to day 9 relative to untreated control; type: functional; conditions: route intraperitoneal; outline: as §3
# B16 [38] = assay: Antitumor activity against mouse B16 cells allografted in B6D2F1 mouse assessed as mean survival time at 1.08 mg/kg/day, ip administered on day 1, 5 and 9 (reference value: 20.0 days); type: functional; conditions: route intraperitoneal; outline: as §2
# B16 [39] = assay: Antitumor activity against mouse B16 cells allografted in B6D2F1 mouse assessed as increase in life span at 0.389 mg/kg/day, ip administered on day 1, 5 and 9 measured for 56 days relative to untreated control; type: functional; conditions: route intraperitoneal; outline: as §2
# sarcoma = assay: Antitumor activity against mouse Ridgeway osteogenic sarcoma cell allografted in po dosed mouse; type: functional, organism-based
# Leukemia cell [40] = assay: Antitumor activity against human leukemia cells allografted in human assessed as remission of acute lymphocytic leukemia at 3 to 4 mg/m'2, iv once weekly dosed through push technique; type: functional, organism-based
# P388 [41] = assay: Antitumor activity against mouse P388 cells allografted in mouse assessed as survival at 0.10 mg/kg/day administered from day 1 to day 9; type: functional, organism-based; outline: as §1
# P388 [42] = assay: Antitumor activity against mouse P388 cells allografted in mouse assessed as survival at 1.8 mg/kg/day after 1 day; type: functional, organism-based; outline: as §1
# Mus musculus = assay: Antitumor activity against Gardner lymphosarcoma cell in po dosed mouse; type: functional, organism-based
# Leukemia cell [43] = assay: Antitumor activity against human leukemia cells allografted in human assessed as remission of nonlymphocytic leukemia at 3 to 4 mg/m'2, iv once weekly dosed through push technique; type: functional, organism-based
structure (smiles),measurement,setting,value
CC[C@]1(O)C[C@@H]2CN(CCc3c([nH]c4ccccc34)[C@@](C(=O)OC)(c3cc4c(cc3OC)N(C)[C@H]3[C@@](O)(C(=O)OC)[C@H](OC(C)=O)[C@]5(CC)C=CCN6CC[C@]43[C@@H]65)C2)C1.O=S(=O)(O)O [VINBLASTINE SULFATE],Activity,P388 [1],inactive
same,MST,B16 [2],32 days
same,ILS at 1.8 mg/kg/day,B16 [3],92%
same,MST,B16 [4],32.5 days
same,MST,B16 [5],22.5 days
same,ILS at 2.7 mg/kg/day,P388 [6],81%
same,ILS at 3 mg/kg/day,B16 [7],102%
same,Activity,P388 [8],inactive
same,Activity,P388 [9],inactive
same,LD50,[10],2.9 mg/kg
same,ILS at 0.6 mg/kg/day,P388 [11],> 263%
same,TGI,[12],<25%
same,ILS at 1.08 mg/kg/day,B16 [13],39%
same,ILS at 0.648 mg/kg/day,B16 [14],40%
same,MST,B16 [15],27.5 days
same,TGI,[16],<25%
same,MTD,[17],0.35 mg/kg/day
same,inhibition in vivo at 0.35 mg/kg/day,[18],54%
same,ILS at 0.9 mg/kg/day,P388 [19],109%
same,MST,B16 [20],28 days
same,MTD at 24 h,[21],9 mg/kg/day
same,ILS at 3 mg/kg/day,B16 [22],62%
same,MST,B16 [23],40.5 days
same,ILS at 0.389 mg/kg/day,B16 [24],12%
same,MST,B16 [25],25 days
same,ILS at 1.08 mg/kg/day,B16 [26],78%
same,ILS at 0.648 mg/kg/day,B16 [27],68%
same,MST,B16 [28],38.5 days
same,MST,B16 [29],33.5 days
same,ILS at 0.4 mg/kg/day,P388 [30],72%
same,ILS at 1.8 mg/kg/day,B16 [31],25%
same,MTD,[32],0.9 mg/kg/day
same,ILS at 9 mg/kg/day,P388 [33],127%
same,ILS at 4 mg/kg/day,P388 [34],95%
same,ILS at 6 mg/kg/day,P388 [35],109%
same,LD50,[36],10 mg/kg
same,ILS at 0.27 mg/kg/day,P388 [37],131%
same,MST,B16 [38],35.5 days
same,ILS at 0.389 mg/kg/day,B16 [39],60%
CC[C@]1(O)C[C@@H]2CN(CCc3c([nH]c4ccccc34)[C@@](C(=O)OC)(c3cc4c(cc3OC)N(C)[C@H]3[C@@](O)(C(N)=O)[C@H](O)[C@]5(CC)C=CCN6CC[C@]43[C@@H]65)C2)C1,Activity,P388 [1],inactive
same,Activity,sarcoma,inactive
same,Activity,P388 [8],inactive
same,Activity,Leukemia cell [40],Active
same,Activity,P388 [41],inactive
same,Activity,P388 [42],inactive
same,Activity,Mus musculus,inactive
same,Activity,Leukemia cell [43],Active
